# Reference: ChEMBL document CHEMBL3407400, “Design, synthesis and biological evaluations of chirally pure 1,2,3,4-tertrahydroisoquinoline analogs as anti-cancer agents” (Eur J Med Chem, 2015)
# Calls of active or inactive are those of the source. No cut-off for these calls is given here.
# Columns and labels:
# DU-145 [1] = experiment: Cell cycle arrest in human DU145 cells assessed as subG1 phase at 1 uM after 48 hrs by propidium iodide based flow cytometry (reference value: 9.36 %); format: functional
# DU-145 [2] = experiment: Cell cycle arrest in human DU145 cells assessed as G0/G1 phase at 1 uM after 48 hrs by propidium iodide based flow cytometry (reference value: 79.15 %); format: functional
# DU-145 [3] = experiment: Cell cycle arrest in human DU145 cells assessed as S phase at 1 uM after 48 hrs by propidium iodide based flow cytometry (reference value: 1.65 %); format: functional
# DU-145 [4] = experiment: Cell cycle arrest in human DU145 cells assessed as G2/M phase at 1 uM after 48 hrs by propidium iodide based flow cytometry (reference value: 6.75 %); format: functional
# DU-145 [5] = experiment: Disruption of microtubule network in human DU145 cells at 50 uM after 48 hrs by immunohistochemistry analysis; format: cell-based
# MCF7 = experiment: Anticancer activity against human MCF7 cells after 48 hrs by MTT assay; format: functional, cell-based; conditions: MCF7, 48 h
# Method in brief: (§1)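 Cell lines held in DMEM or MEM with 10% FBS and antibiotic-antimycotic at 37 °C, 5% CO2. Cells seeded at 1 × 10⁴ per well in DMEM with 10% FBS and left 24 h. Compounds diluted in medium and added alongside vehicle control for 48 h. MTT (5 mg/mL) added for 4 h, formazan dissolved in DMSO, absorbance read at 570 nm.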
# A549 = experiment: Anticancer activity against human A549 cells after 48 hrs by MTT assay; format: functional, cell-based; conditions: A549, 48 h; method in brief: as §1
# DU-145 [6] = experiment: Anticancer activity against human DU145 cells after 48 hrs by MTT assay; format: functional, cell-based; conditions: DU-145, 48 h; method in brief: as §1
# HeLa = experiment: Anticancer activity against human HeLa cells after 48 hrs by MTT assay; format: functional, cell-based; method in brief: as §1
# HepG2 = experiment: Anticancer activity against human HepG2 cells after 48 hrs by MTT assay; format: functional, cell-based; conditions: HepG2, 48 h; method in brief: as §1
# DU-145 [7] = experiment: Cell cycle arrest in human DU145 cells assessed as subG1 phase at 0.5 uM after 48 hrs by propidium iodide based flow cytometry (reference value: 9.36 %); format: functional
# DU-145 [8] = experiment: Cell cycle arrest in human DU145 cells assessed as G0/G1 phase at 0.5 uM after 48 hrs by propidium iodide based flow cytometry (reference value: 79.15 %); format: functional
# DU-145 [9] = experiment: Cell cycle arrest in human DU145 cells assessed as S phase at 0.5 uM after 48 hrs by propidium iodide based flow cytometry (reference value: 1.65 %); format: functional
# DU-145 [10] = experiment: Cell cycle arrest in human DU145 cells assessed as G2/M phase at 0.5 uM after 48 hrs by propidium iodide based flow cytometry (reference value: 6.75 %); format: functional
# Tubulin = experiment: Inhibition of tubulin (unknown origin) polymerization by fluorescence assay; format: protein-complex assay, Homo sapiens
# DU-145 [11] = experiment: Induction of apoptosis in human DU145 cells assessed as DNA fragmentation at 0.5 uM after 48 hrs by agarose gel electrophoresis; format: functional, cell-based
# Method in brief: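 DU-145 cells (1 × 10⁶) seeded, then treated 24 h later for 48 h. Lysate cleared, then digested with SDS/RNase A (2 h, 56 °C) and proteinase K (2 h, 37 °C). DNA precipitated with ammonium acetate and ice-cold ethanol, dissolved in TE. Laddering resolved on 2% agarose.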
# DU-145 [12] = experiment: Induction of apoptosis in human DU145 cells assessed as activation of caspase 3 at 0.5 to 1 uM after 48 hrs by fluorometric assay relative to control; format: functional
# Method in brief: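 DU-145 cells treated for 48 h. Fluorometric caspase-3 kit used: […] substrate added to cell lysate, 1 h at 37 °C. Fluorescence read at excitation 400 nm, emission 505 nm.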
# DU-145 [13] = experiment: Induction of apoptosis in human DU145 cells assessed as down regulation of Bcl2 at 0.5 uM after 48 hrs by Western blot analysis relative to control; format: functional, cell-based
# DU-145 [14] = experiment: Induction of apoptosis in human DU145 cells assessed as up regulation of Bax at 0.5 uM after 48 hrs by Western blot analysis relative to control; format: functional, cell-based
# DU-145 [15] = experiment: Induction of apoptosis in human DU145 cells assessed as necrotic cells at 0.5 uM after 48 hrs by annexin V FITC/PI dual staining assay (reference value: 0.31 %); format: functional
# DU-145 [16] = experiment: Induction of apoptosis in human DU145 cells assessed as viable cells at 0.5 uM after 48 hrs by annexin V FITC/PI dual staining assay (reference value: 96.45 %); format: functional; conditions: DU-145, 48 h, read-out: Activity
# DU-145 [17] = experiment: Induction of apoptosis in human DU145 cells assessed as late apoptotic cells at 0.5 uM after 48 hrs by annexin V FITC/PI dual staining assay (reference value: 2.47 %); format: functional
# DU-145 [18] = experiment: Induction of apoptosis in human DU145 cells assessed as early apoptotic cells at 0.5 uM after 48 hrs by annexin V FITC/PI dual staining assay (reference value: 0.77 %); format: functional
# DU-145 [19] = experiment: Induction of apoptosis in human DU145 cells assessed as necrotic cells at 1 uM after 48 hrs by annexin V FITC/PI dual staining assay (reference value: 0.31 %); format: functional
# DU-145 [20] = experiment: Induction of apoptosis in human DU145 cells assessed as viable cells at 1 uM after 48 hrs by annexin V FITC/PI dual staining assay (reference value: 96.45 %); format: functional; conditions: DU-145, 48 h, read-out: Activity
# DU-145 [21] = experiment: Induction of apoptosis in human DU145 cells assessed as late apoptotic cells at 1 uM after 48 hrs by annexin V FITC/PI dual staining assay (reference value: 2.47 %); format: functional
# DU-145 [22] = experiment: Induction of apoptosis in human DU145 cells assessed as early apoptotic cells at 1 uM after 48 hrs by annexin V FITC/PI dual staining assay (reference value: 0.77 %); format: functional
Compound,Activity (DU-145 [1]),Activity (DU-145 [2]),Activity (DU-145 [3]),Activity (DU-145 [4]),Activity (DU-145 [5]),IC50 (MCF7),IC50 (A549),IC50 (DU-145 [6]),IC50 (HeLa),IC50 (HepG2),other results
COC(=O)Nc1nc2cc(C(=O)c3cccs3)ccc2[nH]1 [NOCODAZOLE],4.52%,48.19%,0.86%,43.4%,Active,–,–,–,–,–,–
Cc1ccc(S(=O)(=O)N[C@@H](Cc2ccccc2)C(=O)N2Cc3ccccc3[C@@H](OCc3ccccc3)[C@@H]2CO)cc1,–,–,–,–,–,8.71 µM,6.91 µM,1.26 µM,12.3 µM,2.24 µM,–
Cc1ccc(S(=O)(=O)N2CC(=O)N3Cc4ccccc4[C@@H](OCc4ccccc4)[C@@H]3C2)cc1,5.02%,46.74%,0.9%,44.17%,Active,2.51 µM,1.26 µM,0.72 µM,3.16 µM,0.87 µM,Activity (DU-145 [7]): 8.22%; Activity (DU-145 [8]): 67.34%; Activity (DU-145 [9]): 2.64%; Activity (DU-145 [10]): 17.68%; IC50 (Tubulin): 1.68 µM; Activity (DU-145 [11]): Active; fold change (FC) (DU-145 [12]): 3; Activity (DU-145 [13]): Active; Activity (DU-145 [14]): Active; Activity (DU-145 [15]): 0.63%; viability at 0.5 µM (DU-145 [16]): 90.1%; Activity (DU-145 [17]): 6.47%; Activity (DU-145 [18]): 2.79%; Activity (DU-145 [19]): 4.48%; viability at 1 µM (DU-145 [20]): 65.6%; Activity (DU-145 [21]): 25.79%; Activity (DU-145 [22]): 4.15%
O=C(/C=C/c1ccc(F)cc1)N1Cc2ccccc2[C@@H](OCc2ccccc2)[C@@H]1CO,–,–,–,–,–,57.3 µM,32.3 µM,29.3 µM,58.3 µM,24.6 µM,–
Cc1ccc(S(=O)(=O)N[C@H](C(=O)N2Cc3ccccc3[C@@H](OCc3ccccc3)[C@@H]2CO)C(C)C)cc1,–,–,–,–,–,60.4 µM,79.4 µM,31.6 µM,92.6 µM,32 µM,–
O=C(/C=C/c1ccccc1)N1Cc2ccccc2[C@@H](OCc2ccccc2)[C@@H]1CO,–,–,–,–,–,39.8 µM,25.1 µM,12.9 µM,27.7 µM,20.7 µM,–
CC#CC(=O)N1Cc2ccccc2[C@@H](OCc2ccccc2)[C@@H]1CO,–,–,–,–,–,18.6 µM,9.33 µM,6.16 µM,11.6 µM,7.94 µM,–
Cc1ccc(S(=O)(=O)N2C[C@H]3[C@H](OCc4ccccc4)c4ccccc4CN3C(=O)[C@@H]2C)cc1,6.74%,46.67%,1.83%,40.27%,Active,5.49 µM,2.45 µM,1.23 µM,7.31 µM,1.7 µM,Activity (DU-145 [7]): 8.25%; Activity (DU-145 [8]): 68.53%; Activity (DU-145 [9]): 2.8%; Activity (DU-145 [10]): 16.96%; IC50 (Tubulin): 3.55 µM; Activity (DU-145 [11]): Active; fold change (FC) (DU-145 [12]): 3; Activity (DU-145 [13]): Active; Activity (DU-145 [14]): Active; Activity (DU-145 [15]): 0.82%; viability at 0.5 µM (DU-145 [16]): 92.8%; Activity (DU-145 [17]): 4.45%; Activity (DU-145 [18]): 1.88%; Activity (DU-145 [19]): 4.7%; viability at 1 µM (DU-145 [20]): 69.2%; Activity (DU-145 [21]): 21.14%; Activity (DU-145 [22]): 4.94%
Cc1ccc(S(=O)(=O)N[C@@H](C)C(=O)N2Cc3ccccc3[C@@H](OCc3ccccc3)[C@@H]2CO)cc1,–,–,–,–,–,14.8 µM,7.37 µM,4.67 µM,21 µM,5.37 µM,–
